{"source": "ChEMBL document CHEMBL1122935", "about": "“3-(1-Indolinyl)benzylamines: a new class of analgesic agents” (J Med Chem, 1985)", "key": {"Mus musculus [1]": {"system": "Mus musculus", "assay": "inhibition of PQW-writhing in mice on subcutaneous administration at dose 10 mg/kg. compound showed slight activity in the range of 10-34%,", "type": "functional", "conditions": "sc"}, "Mus musculus [2]": {"system": "Mus musculus", "assay": "inhibition of PQW-writhing in mice on subcutaneous administration at dose 10 mg/kg. compound showed slight activity in the range of 10-34%", "type": "functional", "conditions": "sc"}, "Mus musculus [3]": {"system": "Mus musculus", "assay": "Inhibition of PQW-writhing in mice on subcutaneous administration at dose 25 mg/kg; Range of inhibition 35-69% (moderate activity)", "type": "functional", "conditions": "sc"}, "Mus musculus [4]": {"system": "Mus musculus", "assay": "inhibition of PQW-writhing in mice on subcutaneous administration at dose 10 mg/kg. compound showed moderate activity in the range of 35-69%.", "type": "functional", "conditions": "sc"}, "Mus musculus [5]": {"system": "Mus musculus", "assay": "Inhibition of PQW-writhing in mice on subcutaneous administration at dose 10 mg/kg", "type": "functional", "conditions": "sc"}, "Mus musculus [6]": {"system": "Mus musculus", "assay": "Inhibition of PQW-writhing in mice on subcutaneous administration at dose 10 mg/kg. compound showed 10-34% inhibition (slight activity)", "type": "functional", "conditions": "sc"}, "[7]": {"assay": "Compound was tested for the approximate analgesic lethal dose (ALD50) on rats", "type": "ADME, organism-based", "conditions": "rat, in vivo; read-out: ALD50"}, "Rattus norvegicus [8]": {"species_on_record": "Rattus norvegicus", "assay": "The analgesic activity by D'Armour-Smith tail-flick assay in rats.", "type": "functional", "method_in_brief": "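Rat tail-flick test. Compound was given sc in distilled water at 4, 8, 16 and 32 mg/kg, and percent analgesic activity was recorded at each dose. ED50 was calculated by Litchfield-Wilcoxon analysis with 95% confidence limits.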"}, "Mus musculus [9]": {"system": "Mus musculus", "assay": "(§1) Oral anti-writhing activity at a dose of 25 mg/kg administered perorally in PQW assay", "type": "functional", "method_in_brief": "(§2)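 Mouse phenylquinone writhing assay with the compound given orally at 25 mg/kg. Writhing was induced with 0.125% phenyl-p-benzoquinone in 5% aqueous ethanol, 10 mL/kg ip. Writhes were counted over 10 min after a 5-min wait, and percent inhibition was calculated against vehicle-treated controls.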"}, "Rattus norvegicus [10]": {"system": "Rattus norvegicus", "assay": "as §1", "type": "functional", "method_in_brief": "as §2"}, "Mus musculus [11]": {"system": "Mus musculus", "assay": "Inhibition of PQW-writhing in mice on subcutaneous administration at dose 10 mg/kg; Moderate activity in the range of 35-69%.", "type": "functional", "conditions": "sc"}, "Mus musculus [12]": {"system": "Mus musculus", "assay": "Inhibition of PQW-writhing in mice on subcutaneous administration at dose 10 mg/kg; Slight activity in the range of 10-34%", "type": "functional", "conditions": "sc"}}, "data": [{"smiles": "c1ccc(CCNCc2cccc(N3CCc4ccccc43)c2)cc1", "values": [{"measurement": "inhibition in vivo at 10 mg/kg", "setting": "Mus musculus [1]", "result": 34, "unit": "%"}]}, {"smiles": "NCc1cccc(-n2ccc3cc(Cl)ccc32)c1", "values": [{"measurement": "inhibition in vivo at 10 mg/kg", "setting": "Mus musculus [2]", "result": 34, "unit": "%"}]}, {"smiles": "Nc1ccccc1N1CCc2ccccc21", "values": [{"measurement": "inhibition in vivo at 25 mg/kg", "setting": "Mus musculus [3]", "result": 43, "unit": "%"}]}, {"smiles": "O=C(NCc1cccc(N2CCc3ccccc32)c1)C1CC1", "values": [{"measurement": "inhibition in vivo at 10 mg/kg", "setting": "Mus musculus [4]", "result": 69, "unit": "%"}]}, {"smiles": "CCC(=O)O[C@](Cc1ccccc1)(c1ccccc1)[C@H](C)CN(C)C", "note": "[PROPOXYPHENE]", "values": [{"measurement": "ED50", "setting": "Mus musculus [5]", "result": 3.9, "unit": "mg/kg"}]}, {"smiles": "NC(c1ccccc1)c1cccc(N2CCc3ccccc32)c1", "note": "(centres undefined)", "values": [{"measurement": "inhibition in vivo at 10 mg/kg", "setting": "Mus musculus [4]", "result": 69, "unit": "%"}]}, {"smiles": "c1cc(CNCC2CC2)cc(N2CCc3ccccc32)c1", "values": [{"measurement": "inhibition in vivo at 10 mg/kg", "setting": "Mus musculus [4]", "result": 69, "unit": "%"}]}, {"smiles": "NCc1ccc(N2CCc3ccccc32)cc1", "values": [{"measurement": "inhibition in vivo at 10 mg/kg", "setting": "Mus musculus [6]", "result": 34, "unit": "%"}]}, {"smiles": "NCc1cccc(N2CCc3ccccc32)c1", "values": [{"measurement": "ED50", "setting": "Mus musculus [5]", "result": 4.2, "unit": "mg/kg"}, {"measurement": "LD50", "setting": "[7]", "result": "> 100", "unit": "mg/kg"}, {"measurement": "ED50", "setting": "Rattus norvegicus [8]", "result": 27, "unit": "mg/kg"}, {"measurement": "inhibition in vivo at 25 mg/kg", "setting": "Mus musculus [9]", "result": 36, "unit": "%"}, {"measurement": "inhibition in vivo at 25 mg/kg", "setting": "Rattus norvegicus [10]", "result": 19, "unit": "%"}]}, {"smiles": "NCc1cccc(CN2CCc3ccccc32)c1", "values": [{"measurement": "inhibition in vivo at 10 mg/kg", "setting": "Mus musculus [11]", "result": 69, "unit": "%"}]}, {"smiles": "COc1ccc2c(c1)CCN2c1cccc(CN)c1", "values": [{"measurement": "inhibition in vivo at 10 mg/kg", "setting": "Mus musculus [4]", "result": 69, "unit": "%"}]}, {"smiles": "NCc1cccc(-n2ccc3ccccc32)c1", "values": [{"measurement": "ED50", "setting": "Mus musculus [5]", "result": 19.1, "unit": "mg/kg"}]}, {"smiles": "CCOC(=O)NCc1cccc(N2CCc3ccccc32)c1", "values": [{"measurement": "inhibition in vivo at 10 mg/kg", "setting": "Mus musculus [1]", "result": 34, "unit": "%"}]}, {"smiles": "NCCc1cccc(N2CCc3ccccc32)c1", "values": [{"measurement": "inhibition in vivo at 10 mg/kg", "setting": "Mus musculus [4]", "result": 69, "unit": "%"}]}, {"smiles": "NCc1cccc(CN2CCc3cc(Cl)ccc32)c1", "values": [{"measurement": "ED50", "setting": "Mus musculus [5]", "result": 20.2, "unit": "mg/kg"}]}, {"smiles": "NCc1cccc(N2CCc3cc(Cl)ccc32)c1", "values": [{"measurement": "ED50", "setting": "Mus musculus [5]", "result": 4.2, "unit": "mg/kg"}]}, {"smiles": "COc1ccc2c(c1)CCN2Cc1cccc(CN)c1", "values": [{"measurement": "inhibition in vivo at 10 mg/kg", "setting": "Mus musculus [12]", "result": 34, "unit": "%"}]}, {"smiles": "O=C(Cc1ccccc1)NCc1cccc(N2CCc3ccccc32)c1", "values": [{"measurement": "inhibition in vivo at 10 mg/kg", "setting": "Mus musculus [4]", "result": 69, "unit": "%"}]}, {"smiles": "CNCc1cccc(N2CCc3ccccc32)c1", "values": [{"measurement": "inhibition in vivo at 10 mg/kg", "setting": "Mus musculus [1]", "result": 34, "unit": "%"}]}, {"smiles": "CC(C)=CCN1CC[C@]2(C)c3cc(O)ccc3C[C@H]1[C@H]2C", "note": "[(+)-PENTAZOCINE]", "values": [{"measurement": "ED50", "setting": "Mus musculus [5]", "result": 2.3, "unit": "mg/kg"}, {"measurement": "ED50", "setting": "Rattus norvegicus [8]", "result": 14.6, "unit": "mg/kg"}]}, {"smiles": "COc1ccc2c(ccn2-c2cccc(CN)c2)c1", "values": [{"measurement": "inhibition in vivo at 10 mg/kg", "setting": "Mus musculus [4]", "result": 69, "unit": "%"}]}, {"smiles": "CC(N)c1cccc(N2CCc3ccccc32)c1", "note": "(centres undefined)", "values": [{"measurement": "inhibition in vivo at 10 mg/kg", "setting": "Mus musculus [4]", "result": 69, "unit": "%"}]}, {"smiles": "NCc1ccccc1N1CCc2ccccc21", "values": [{"measurement": "ED50", "setting": "Mus musculus [5]", "result": 14.1, "unit": "mg/kg"}]}, {"smiles": "CN(C)Cc1cccc(N2CCc3ccccc32)c1", "values": [{"measurement": "inhibition in vivo at 10 mg/kg", "setting": "Mus musculus [1]", "result": 34, "unit": "%"}]}]}
